# Bioassay records deposited in PubChem by The Scripps Research Institute Molecular Screening Center.
# Hits are enriched below; roughly 1.6% of the tested compounds scored in any of these assays.
# TDP2 absorb = blocks human TDP2 phosphodiesterase activity; O95551; 370,000 tested, 0.34% active; recombinant TDP2, T5PNP hydrolysis, p-nitrophenol absorbance 415 nm; inhibition, % at 12.8 µM;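 active = inhibition above the mean of all tested compounds plus 3 SD, set per campaign, cut at about 25% in these data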;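 note: 0% = DMSO with enzyme and 100% = buffer with substrate but no TDP2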
# Target sequence (O95551 whole entry, looked up): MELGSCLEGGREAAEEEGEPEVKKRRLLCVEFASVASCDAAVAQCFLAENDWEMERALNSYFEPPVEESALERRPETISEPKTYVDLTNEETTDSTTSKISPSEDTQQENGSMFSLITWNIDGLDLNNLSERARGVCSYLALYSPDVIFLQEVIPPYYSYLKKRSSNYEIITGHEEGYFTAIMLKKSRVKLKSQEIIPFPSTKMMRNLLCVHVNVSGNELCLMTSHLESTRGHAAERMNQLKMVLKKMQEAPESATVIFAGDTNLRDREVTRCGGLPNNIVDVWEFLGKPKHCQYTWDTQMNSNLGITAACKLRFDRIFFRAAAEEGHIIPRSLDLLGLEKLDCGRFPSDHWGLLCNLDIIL
#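 Incubation: 2 h at 37 °C; Test system: recombinant human TDP2; Quantity: enzyme 120 nM; Read-out basis: percent inhibition; Medium: 50 mM Tris-HCl pH 7.5 with Mg2+, KCl, DTT, BSA; Repeats: single replicate; Compound: 12.8 µM single point, 1% DMSO; Signal: epi absorbance; Reagent: 5 mM T5PNP chromogenic substrate; Benchmarks: no-enzyme high, DMSO-plus-enzyme low.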
# MBD2 DNA inh = blocks human MBD2 binding to methylated DNA | TR-FRET, MBD2 binding to methylated oligonucleotide | inhibition, % at 4.4 µM | 370,000 tested, 0.31% active; in the data active = inhibition above about 13%
# LEDGF integ inh = blocks HIV-1 LEDGF/p75-dependent DNA integration | TR-FRET IN-LEDGF/p75 DNA integration, Eu/Cy5 | inhibition, % at 3.7 µM | AID 743269 | 370,000 tested, 0.64% active;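 active = inhibition above the screen-wide mean plus 3 SD, cut at about 13% in these data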;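 note: signal is the Cy5 over europium emission ratio at 671 and 618 nm; 0% = plate median of compound wells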
# UHRF1 MBD2 ctr = human UHRF1 methylated DNA binding inhibitors | Q96T88 | UHRF1 binding to methylated oligo, TR-FRET | inhibition, % at 4.4 µM | 370,000 tested, 0.75% active | AID 687016; in the data active = inhibition above about 21%;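 note: UHRF1 SRA domain binding a hemimethylated CpG hairpin DNA probe; 0% = median of test compound wells and 100% = reference inhibitor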
# IN multimer up = activates HIV-1 integrase multimerization in LEDGF counter-screen; shares compounds with LEDGF integ inh; TR-FRET HIV-1 integrase multimerization, biochemical; activation, % at 7.7 µM; 2,000 tested, 17% active; AID 1053131; in the data active = activation above about 8.9%
# TRFRET interf = counter-screen for LEDGF/p75 integration inhibitors: TR-FRET optical interference. inhibition, % at 7.7 µM. shares compounds with LEDGF integ inh. 2,000 tested, under 10 active. TR-FRET optical interference counterscreen, HIV-1 IN multimerization;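 active = inhibition above the mean over all tested compounds plus 3 SD, which no compound reached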;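 note: 0% = integrase with antibodies and DMSO and 100% = antibodies without integrase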
# LEDGF integ conf = LEDGF/p75-dependent HIV-1 integration inhibition, confirmation | shares compounds with LEDGF integ inh | TR-FRET LEDGF/p75-dependent HIV-1 integration, biochemical | inhibition, % at 3.7 µM | 2,000 tested, 36% active | AID 1053136; in the data active = inhibition above about 14%
# * marks the source's active call; other numbers are inactive results; . = not tested or not shown.
SMILES,TDP2 absorb,MBD2 DNA inh,LEDGF integ inh,UHRF1 MBD2 ctr,IN multimer up,TRFRET interf,LEDGF integ conf
Oc1ccc(N=Cc2ccc(OCc3ccccc3)cc2)cc1,23,-3,34*,8,22*,-78,35*
CC(/C=N/n1c(-c2ccncc2)n[nH]c1=S)=C\c1ccco1,3,-1,16*,8,5,-17,11
O=C(/C=C/c1ccco1)NCc1ccco1,12,2,6,-2,.,.,.
Cn1ncc([N+](=O)[O-])c1C(=O)Nc1ccc(-c2nc3ccccc3o2)cc1,-1,-6,35*,-3,0,0,-8
CC(C)(C)NC(=O)NC(=O)CSc1ccc(S(=O)(=O)N2CCCCC2)cn1,-12,-6,20*,-1,1,-4,1
CC(C)C[C@@H]1COc2cc(Br)ccc2S(=O)(=O)N1Cc1cn(Cc2ccco2)nn1,7,2,-1,-3,.,.,.
O=S1(=O)CC(N2CCN(CCO)CC2)CN1Cc1ccccc1 (stereo not given),-12,-7,35*,-1,1,-4,-1
O=C(COC(=O)c1sc2ccccc2c1Cl)NCC1CCCCC1,11,2,16*,-1,-1,3,1
CC1=CC(=O)C(Sc2ccc(C)cc2)=CC1=O,-14,-8,17*,-4,5,-25,-2
COc1cc(-n2c(N)c(C(=O)NCc3ccco3)c3nc4ccccc4nc32)cc(OC)c1OC,11,-1,-2,-2,.,.,.
N#Cc1c(NC(=O)COC(=O)C2CC3C=CC2C3)oc(-c2ccccc2)c1-c1ccccc1 (stereo not given),-8,0,18*,7,-2,12,1
COc1ccc(C2C(C#N)=C(N)Oc3cc(N)ccc32)cc1 (stereo not given),4,4,18*,-3,-1,5,-5
CCOC(=O)C(C)Sc1cc(CS(=O)(=O)c2ccccc2)nc(-c2ccccc2)n1 (stereo not given),-6,2,4,-2,.,.,.
Nc1nc(-c2ccco2)cs1,9,4,6,3,.,.,.
O=C(N/N=C\c1c(O)ccc2ccccc12)c1ccc(S(=O)(=O)N2CCCCC2)cc1,-7,-7,41*,1,0,1,-5
CCOC(=O)c1c(S(=O)(=O)N2c3ccccc3CC2C)c(C)n(C)c1C (stereo not given),-9,0,-2,5,.,.,.
O=C(O)c1ccc(NCc2cccc(Br)c2)cc1,7,-3,5,-6,.,.,.
COc1ccc(-c2cc(C(=O)Nc3ccc(C)c(C)c3)no2)cc1,-11,-2,6,3,.,.,.
CN(Cc1ccccc1)C(=O)CN(c1ccccc1Cl)S(C)(=O)=O,-7,1,4,1,.,.,.
CCOC(=O)c1oc2c(O)c(O)ccc2c(=O)c1-c1nncn1-c1ccccc1,-5,8,45*,9,6,-20,40*
COc1cc(CCC(=O)NCc2ccc3c(c2)OCO3)cc(OC)c1OC,12,8,29*,0,0,1,-5
Cc1cccc(-c2n[nH]c(=S)n2/N=C/C=C/c2ccco2)c1,-7,11,29*,26*,2,-12,8
COCCNC(=S)Nc1cccc2cnccc12,2,2,-1,0,.,.,.
Cc1ccc(CNC(=O)/C=C/c2cccs2)cc1,-1,1,25*,-4,4,-14,-5
O=C(N/N=C/C=C/c1ccccc1[N+](=O)[O-])c1cccs1,5,-2,5,-1,.,.,.
Cc1ccc(C)c(-n2c3nc(=O)n(C)c(=O)c-3cc3ccccc32)c1,-7,1,-4,0,.,.,.
